Data as given in the EternaBench riboswitch data.

Test system: MS2 coat protein
Test: apparent Kd, MS2 coat protein; higher = weaker binding; RNA-MaP array; FMN 200 µM where present
How it was run: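 Each design was made on Illumina sequencing-chip clusters by stalled E. coli RNA polymerase and titrated with SNAP-549-labelled MS2 coat protein from 0.7 or 1.5 nM, doubling to 3 µM, in the absence and then the presence of constant ligand. The buffer was 100 mM Tris-HCl pH 7.5, 80 mM KCl, 4 mM MgCl2, BSA, DTT, yeast tRNA and Tween-20. The apparent Kd is the median of filtered per-cluster fits of binding curves, with green signal normalised to red-channel RNA signal and control-cluster median Fmax.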

[1] = designed as: OFF switch for flavin mononucleotide, no ligand
[2] = ligand present: flavin mononucleotide, designed as: OFF switch for flavin mononucleotide
[3] = designed as: ON switch for flavin mononucleotide, no ligand
[4] = ligand present: flavin mononucleotide, designed as: ON switch for flavin mononucleotide

| Sequence | apparent Kd [1] | apparent Kd [2] | apparent Kd [3] | apparent Kd [4] |
| --- | --- | --- | --- | --- |
| AACAGCUCGUCAGGAUAUACGUCACUGCGUCAGCAGUGUGGUAAGAUCACAUGAGGAUCACCCAUGUAGAAGGGACGAGCUGAU | 14.3 nM | 267 nM | – | – |
| AACAGCUCGUCAGGAUAUAUUUUCCUUUUAUGUAUUUAUGUACAUGAGGAUCACCCAUGUUGUUUGUAGAAGGGACGAGCUGAA | 27.5 nM | 35.7 nM | – | – |
| AACAGCUCGUCAGGAUAUAUUUUCUUUUUAUGUAUUUAUGUACAUGAGGAUCACCCAUGUUGUUUGUAGAAGGGACGAGCUGAA | 20.1 nM | 16.7 nM | – | – |
| AACAGGACAGGAUAUACAUGAGGAUCACCCAUGUGAGAAUUAAGUAGAUUGCCACAGAGUAGAAGGGUCCUGGA | 66.6 nM | 91.2 nM | – | – |
| AACAGGUCAGGAUAUACAUGAGGAUCACCCAUGUAACAAGCGGAGGCGACUUCUCAAGGUAGAAGGGAUCUCCG | 19.8 nM | 18.9 nM | – | – |
| AACAGGUGAGGAUAUCGAACAACAACAACAACAACAACAAACGAGAAGGCACAUGAGGAUCACCCAUGUAAGAA | 20 nM | 17.5 nM | – | – |
| AACAGUACAGGAUAUACAUGAGGAUCACCCAUGUGAUCAUCAAGUGCCGUAGCACGAAGUAGAAGGGUACUGGA | 207 nM | 57 nM | – | – |
| AACAUACUGUACAUGAGGAUCACCCAUGUUCGGGCACUGUACAGAAGGCACGGGCAAAUGCGAGGUGAGGAUAUGUAGUUAGUG | – | – | 122 nM | 49.8 nM |
| AACCAUGAGCGAGGAUAUCACCCUACGGAGUGGUGAGAAGGCGCAACAUGAGGAUCACCCAUGUACAAAUGCGGGACCCUUUUC | 31 nM | 92.6 nM | – | – |
| AACCGACAUGAGGAUCACCCAUGUCAGGAUAUGGACUGACAUCGAAAGGAUGGAGGAACCAGAAGGGACUGGGC | 37.1 nM | 81.6 nM | – | – |
| AACGAGGCAGGAUAUACAUGAGGAUCACCCAUGUGCUUGCAUGGCGUGGGAAGUCAUCGUAGAAGGGCCAUGCC | 154 nM | 74.2 nM | – | – |
| AACGAUCUAGGAUAUACAUGAGGAUCACCCAUGUAAGAGCCCGAACCGGGCUCCCUCUGUAGAAGGAGGUCAAA | 32.7 nM | 40.3 nM | – | – |
| AACGCGUCAGGAUAUAGCGAAACUUAGGUAGUACAACCAUACUAGAAGGGACAUGAGGAUCACCCAUGUGGGUA | 209 nM | 104 nM | – | – |
| AACGCGUCAGGAUAUGCCAUAAAUUACCUAAUACGACCAUAGCAGAAGGGACAUGAGGAUCACCCAUGUAAAUA | 36.2 nM | 28.8 nM | – | – |
| AACGUGGCUUAGGAUAUUGCUACGCAAAAGUAACAAGAAGGAGGCACAUGAGGAUCACCCAUGUGAUUCGUUGA | 19.8 nM | 44.9 nM | – | – |
| AACGUGUCAGGAUAUGCUGCUCGUCACGAAAGUGAUGAGUAGCAGAAGGGACAUGAGGAUCACCCAUGUAAAGA | 153 nM | 101 nM | – | – |
| AACUAACAUGAGGAUCACCCAUGUCAGGAUAUGCAUCAAUCAAUCAAUCAAUCAAUCAGCAGAAGGGACACUAC | 16.8 nM | 19.4 nM | – | – |
| AACUAGUCAGGAUAUACGAACAUGUCAAAAAACAUAAAGGGACAUGAGGAUCACCCAUGUAGAAGGGACUAGCA | 177 nM | 666 nM | – | – |
| AACUCGUCAGGAUAUGCGCGCAGUUACUACGCUUCGCAAUUGCAGAAGGGACAUGAGGAUCACCCAUGUAGAUC | 34.6 nM | 57.3 nM | – | – |

| Sequence | apparent Kd [1] | apparent Kd [2] | apparent Kd [3] | apparent Kd [4] |
| --- | --- | --- | --- | --- |
| AACUGACAUGAGGAUCACCCAUGUCAGGAUAUGACUUGACGAAAUAAAACACGUCAUGUCAGAAGGGACAUGAA | 17.4 nM | 15.2 nM | – | – |
| AAGAAACAUGAGGAUCACCCAUGUGAGGAUAUGUAAAAGAAAAGAAAAUAAAGAAGAAACAGAAGGCACAAAGG | 40.2 nM | 64.4 nM | – | – |
| AAGAAAGUUUACGAGGAUAUGUUCCGCAUAACAUGAGGAUCACCCAUGUGAACAAGAAAGGCGACGCAGAAGGCGUGAGCAAAGA | – | – | 359 nM | 43.2 nM |
| AAGAACUGAGGAUAUGCAAAAGGGAAAGCUGAUCCUCAUCUACAUGAGGAUCACCCAUGUAGAAGGCGGGAAAU | 49.4 nM | 50.5 nM | – | – |
| AAGAAGUCAGGAUAUGCUGCUCGUCACUUGCGUGAUGAGUAGCAGAAGGGACAUGAGGAUCACCCAUGUAAAGA | 32.5 nM | 67.4 nM | – | – |
| AAGAAGUGAGGAUAUACAUGAGGAUCACCCAUGUAAAGAAGAAGAGGAGAGAAUAAAGGUAGAAGGCACAAGAA | 45.8 nM | 46 nM | – | – |
| AAGAAGUGAGGAUAUGUAUCAGUAUAGUUGCCUAUACUGAUGUAGAAGGCACAUGAGGAUCACCCAUGUCCUAA | 20.8 nM | 25 nM | – | – |
| AAGACACAUGAGGAUCACCCAUGUCAAGAGAGACGAGGAUAUCUGAAUUAAUUAAAUUAAGGAGAAGGCGUGAAAA | – | – | 78.9 nM | 30.9 nM |
| AAGACAUGAGGAUCACCCAUGUAAAGACCGGUCGAUCAAUGUGAGGAUAUACGAUAAUUGAUAGGGUAGAAGGCACUGGGUUGA | – | – | 264 nM | 151 nM |
| AAGACUAGAGGAUAUACAUGAGGAUCACCCAUGUAACUGUCAGGUGACUGACGGAAAAGUAGAAGGCUAGUCAA | 16.6 nM | 20 nM | – | – |
| AAGAGAAAAGCAGGAUAUCUAUUGGCUCCUUAACAUGAGGAUCACCCAUGUAGAGAAGGGCUAAGACCGACUCUUCGGAGUUGA | 7.07 nM | 20.6 nM | – | – |
| AAGAGACAUCAGAAGGGAGCCCGAACGCGCGGCUCAGGAUAUGAGAUCUUAUGUAGUACGACAUGAGGAUCACCCAUGUCCGCG | – | – | 28.2 nM | 8.05 nM |
| AAGAGCGAUUCUCCCUUCCUACAUGAGGAUCACCCAUGUACGAGAAGGCGCCGUGUAUACAACGGUGAGGAUAUCGUGCGUUAC | 4.64 nM | 4.91 nM | – | – |
| AAGAGUAGAGGAUAUACAUGAGGAUCACCCAUGUAAUCCAGAUAAGGAAGCAUGGCGUGUAGAAGGCUGCAUGA | 38.5 nM | 42.4 nM | – | – |
| AAGAGUGCAGGAUAUACUUGUUAGGACGGUUGGAUGGUUUGACAUGAGGAUCACCCAUGUAGAAGGGCAGAGAG | 67.7 nM | 67.8 nM | – | – |
| AAGCACAGAGGAUAUACAUGGGUGAUAAAAAUCAUGUAAAAACAUGAGGAUCACCCAUGUAGAAGGCUGUGCAA | 22 nM | 23.1 nM | – | – |
| AAGCAGGUAAUAAAGUAGAAAUACAUGAGGAUCACCCAUGUAUAGGAUAUCGUCAGGAAUACUGACGAGAAGGAUACAUCCUGC | 15.3 nM | 18.6 nM | – | – |
| AAGCCCUGAGGAUAUCUCAUCUCGCACAUGAGGAUCACCCAUGUUCUUCUCUGGGUUUCGAGAGAAGGCAGGCCUC | 954 nM | 641 nM | – | – |
| AAGCGACAUGAGGAUCACCCAUGUAGCAGGGUCAGAGGAUAUUUGAGCUUGGUGAGGGUUAAAGAAGGUUGAAAUC | – | – | 25.2 nM | 33.1 nM |

| Sequence | apparent Kd [1] | apparent Kd [2] | apparent Kd [3] | apparent Kd [4] |
| --- | --- | --- | --- | --- |
| AAGCUCGUGUGAGGAUAUGCCGCCGUUUCGGCUGCAGAAGGUGCUACGUUACAUGAGGAUCACCCAUGUCUCUGUUGUUUCGUC | – | – | 29.9 nM | 24.8 nM |
| AAGGAGUGAGGAUAUGCGCGGGCACGCUCUAAAUAAGAAAGACAUGAGGAUCACCCAUGUAGAAGGCACAAUAA | 19.9 nM | 32.5 nM | – | – |
| AAGGCCUAUUCCAGGACUAUCGUACUAGAAGGGUGACUUGACAUGAGGAUCACCCAUGUACGAGCACAGGAUAUAGAUGAAAGG | – | – | 42.7 nM | 20.2 nM |
| AAGGUACGAGGAUAUACAUAGAUACAGACACAUGUGCAUGUACAUGAGGAUCACCCAUGUAGAAGGCGUAUAUA | 30.2 nM | 110 nM | – | – |
| AAGGUGAGAGGAUAUACAUGAGGAUCACCCAUGUGUCGGCCCUCCACAUAUGCCUUGUGUAGAAGGCUCCCGAG | 14.6 nM | 22.3 nM | – | – |
| AAGUAGAUCCGAGGAUAUACAAGGCGGAAACGCUACAUGAGGAUCACCCAUGUAGAAGGCGGAUCUACAGGUACUAAAGUACCA | 5.84 nM | 10.5 nM | – | – |
| AAGUAGGUAGGAUAUACAUGGAUAUACAUUCAUGUGGACCUACAUGAGGAUCACCCAUGUAGAAGGACCUAUAA | 40.4 nM | 58 nM | – | – |
| AAGUAGGUAGGAUAUACAUGGAUAUACAUUCAUGUGGAUUUACAUGAGGAUCACCCAUGUAGAAGGACCUAAUA | 118 nM | 30.8 nM | – | – |
| AAGUAUAGAGGAUAUAGUAGUUACAACAUGAGGAUCACCCAUGUUCUUCAUAACGUAGUUCUAGAAGGCUGAUAAA | 183 nM | 271 nM | – | – |
| AAGUAUAGAGGAUAUAGUGAGUACUACAUGAGGAUCACCCAUGUUCUUCAAAACGUAUUUCUAGAAGGCUGUUAAA | 45.3 nM | 86.7 nM | – | – |
| AAGUCAGCAGGAUAUGCGAUGGUGUACUAGGUAGUUUGCCCACAUGAGGAUCACCCAUGUAGAAGGGCUGGCUA | 14.7 nM | 21.4 nM | – | – |
| AAGUCUGGACGAGGAUAUCAGCUGUAACUGGCGUCAACAUGAGGAUCACCCAUGUUGCUAUAGGGUGAGAAGGCGUUUGGGCAA | – | – | 24.1 nM | 19.5 nM |
| AAGUCUGGACGAGGAUAUCAGUUGUAUCUAGAAUCAACAUGAGGAUCACCCAUGUUGCAAUAGGGUGAGAAGGCGUUUGGGCAA | – | – | 81.8 nM | 18.1 nM |
| AAGUGUCCUAAGGAUAUCGAAGCUAUCGGCUGCCGAGAAGGUAGGACAUGAGGAUCACCCAUGUACCGUGAGCC | 68.1 nM | 29.8 nM | – | – |
| AAGUUUAACGAAGGAUAUGGUUACAUGAGGAUCACCCAUGUAAUGGUUGUGAUAUUGAUUAAGUUCCAGAAGGUCGUAUACAUA | 109 nM | 301 nM | – | – |
| AAUAACAGAGGAUAUACGAAAAUAAGCGGAAACGCAAAGGGACAUGAGGAUCACCCAUGUAGAAGGCUGGAUAA | 32.6 nM | 183 nM | – | – |
| AAUAACAGAGGAUAUACUAUUUUAUGUAUUUAUUAUUUUGAACAUGAGGAUCACCCAUGUAGAAGGCUGAUUAA | 29.6 nM | 27.2 nM | – | – |
| AAUAACAGAGGAUAUACUAUUUUAUGUGUUUAUUGUUUUAAACAUGAGGAUCACCCAUGUAGAAGGCUGAAUGA | 37.6 nM | 54.4 nM | – | – |
| AAUAACAGAGGAUAUACUGUUUUAUGUAUUUAUUAUUUUGAACAUGAGGAUCACCCAUGUAGAAGGCUGAUUGA | 35.6 nM | 31.6 nM | – | – |
